According to ChEMBL document CHEMBL1154705, “Modulation of carcinogen metabolizing enzymes by new fused heterocycles pendant to 5,6,7,8-tetrahydronaphthalene derivatives” (Eur J Med Chem, 2010):
Active and inactive are the calls of the source. No cut-off for these calls is given here.

How the values were obtained:
[1] = test system: Hepa-1c1c7; assay: Inhibition of CYP1A in mouse Hepa-1c1c7 cells at 1 ug/ml assessed as dealkylation rate of 3-cyano-7-ethoxycoumarin; assay type: cell-based
[2] = Cytotoxicity against mouse Hepa-1c1c7 cells after 48 hrs by MTT assay; assay type: functional, cell-based
How it was run: (§1)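 MTT reduction assay: cells seeded at 5 x10⁴ cells/well and incubated 48 h at 37 °C with various concentrations of compounds. Formazan solubilized in acidic isopropanol.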

[3] = test system: Hepa-1c1c7; assay: Induction of GST activity in mouse Hepa-1c1c7 cells at 10 ug/ml after 48 hrs by bicinchoninic acid assay; assay type: cell-based
How it was run: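 Hepa1c1c7 cells in DMEM with 10% FBS, 37 °C, 5% CO₂, treated 48 h with compounds (DMSO diluted 1000-fold). Total GST activity read kinetically at 340 nm. Activity normalized to protein by BCA and given relative to DMSO control (100%). Four repeats, mean ± S.D.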

[4] = test system: Hepa-1c1c7; assay: Antioxidant activity in mouse Hepa-1c1c7 cells assessed as increase in total thiol content at […] after 48 hrs; assay type: functional, cell-based
How it was run: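 Hepa1c1c7 cells (1 x10⁶) exposed to compounds for 48 h (DMSO vehicle diluted 1000-fold; DMSO-treated cells as comparator). Total cellular thiols measured by glutathione disulfide reductase/DTNB enzymatic cycling. Four repeats, mean ± S.D.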

[5] = test system: Lymphocyte; assay: Inhibition of methyl methanesulphonate-induced DNA damage in human lymphocyte assessed as tail length at 10 ug/ml after 1 hr before MMS challenge measured after 3 hrs by comet assay; assay type: functional
[6] = test system: Lymphocyte; assay: Inhibition of methyl methanesulphonate-induced DNA damage in human lymphocyte assessed as inhibition of tail moment at 10 ug/ml after 1 hr before MMS challenge measured after 3 hrs by comet assay; assay type: functional, cell-based
[7] = Cytotoxicity against human lymphocytes after 48 hrs by MTT assay; assay type: functional, cell-based; details: lymphocyte; how it was run: as §1
[8] = Antioxidant activity assessed as hydroxyl radical scavenging activity by ORAC assay; assay type: functional
[9] = Antioxidant activity assessed as peroxyl radical scavenging activity by ORAC assay; assay type: functional
[10] = target: T1, Epoxide hydrolase 1 (Mus musculus) (UniProt Q9D379); assay: Induction of mEH enzyme in mouse Hepa-1c1c7 assessed as formation of 7(29,39-dihydroxy)propoxycoumarin at 10 µg/ml after 48 hrs
T1 sequence (whole entry): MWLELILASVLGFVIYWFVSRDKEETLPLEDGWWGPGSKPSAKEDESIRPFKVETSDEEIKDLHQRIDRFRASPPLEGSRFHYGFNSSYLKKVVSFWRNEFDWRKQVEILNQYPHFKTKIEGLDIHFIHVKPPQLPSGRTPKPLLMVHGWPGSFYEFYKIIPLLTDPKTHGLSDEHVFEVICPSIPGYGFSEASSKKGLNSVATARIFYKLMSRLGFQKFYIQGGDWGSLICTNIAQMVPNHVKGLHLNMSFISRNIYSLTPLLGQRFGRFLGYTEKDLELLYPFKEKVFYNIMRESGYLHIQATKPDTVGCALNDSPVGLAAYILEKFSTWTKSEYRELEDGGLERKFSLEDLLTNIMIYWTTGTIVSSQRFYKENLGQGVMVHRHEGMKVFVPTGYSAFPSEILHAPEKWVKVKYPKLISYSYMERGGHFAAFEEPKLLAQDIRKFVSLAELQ

| Activity [10] | Structure (SMILES) | inhibition [1] | IC50 [2] | Activity [3] | Activity [4] | Activity [5] | Activity [6] | IC50 [7] | Activity [8] | Activity [9] |
| --- | --- | --- | --- | --- | --- | --- | --- | --- | --- | --- |
|  | c1ccc2c(c1)nc1[nH]c(-c3ccc4c(c3)CCCC4)cn12 | 26.4% | > 50 µg/mL | Active | Active | 17.2 micrometer | Active | > 50 µg/mL |  |  |
| Active | O=C(C[n+]1ccccc1)c1ccc2c(c1)CCCC2.[Br-] | < 10% | > 50 µg/mL | Active | Active | 34.31 micrometer | Active | > 50 µg/mL | Active | Active |
| Active | Cc1cc[n+](CC(=O)c2ccc3c(c2)CCCC3)cc1.[Br-] | < 10% | > 50 µg/mL |  |  | 59.41 micrometer |  | > 50 µg/mL |  |  |
|  | COC(=O)c1c(C(=O)OC)c2ccccn2c1C(=O)c1ccc2c(c1)CCCC2 | < 10% | > 50 µg/mL |  |  | 36.66 micrometer |  | > 50 µg/mL |  |  |
| Active | Cc1cccc[n+]1CC(=O)c1ccc2c(c1)CCCC2.[Br-] | < 10% | > 50 µg/mL |  |  | 17.7 micrometer | Active | > 50 µg/mL |  | Active |
|  | COC(=O)c1c(C(=O)OC)c2cccc(C)n2c1C(=O)c1ccc2c(c1)CCCC2 | < 10% | > 50 µg/mL | Active |  | 18.3 micrometer | Active | > 50 µg/mL | Active |  |
|  | COC(=O)c1c(C(=O)OC)c2cc(C)ccn2c1C(=O)c1ccc2c(c1)CCCC2 | < 10% | > 50 µg/mL |  | Active | 22.8 micrometer | Active | > 50 µg/mL | Active |  |
